# Measured values pooled from the literature.
# TOP2A: DNA topoisomerase 2-alpha (TOP2A, Homo sapiens, UniProt P11388)
# DHFR: Dihydrofolate reductase (DHFR, Homo sapiens, UniProt P00374)
# HTR2B: 5-hydroxytryptamine receptor 2B (HTR2B, Homo sapiens, UniProt P41595)
# FAAH: Fatty-acid amide hydrolase 1 (FAAH, Homo sapiens, UniProt O00519)
# HTR2C: 5-hydroxytryptamine receptor 2C (HTR2C, Homo sapiens, UniProt P28335)
SMILES,target,test,IC50 [µM]
O=c1nc(SCc2cc(F)cc(C(F)(F)F)c2)nc(SCc2nc3ccccc3[nH]2)[nH]1,TOP2A,"enzyme activity, inhibitor",31.7
CC(C)NCC(COc1cccc2ccccc12)OC(=O)C=Cc1ccc(O)c(O)c1 (stereo not drawn),DHFR,"enzyme activity, inhibitor, absorbance",0.048
S=C(NN=Cc1ccc(N2CCCCC2)cc1)Nc1c(Cl)cccc1Cl,DHFR,"enzyme activity, inhibitor",36.3
O=C1C(N2CCC(c3cn[nH]n3)C2)CCN1c1cccc(Cl)c1 (stereo not drawn),HTR2B,"calcium signal, antagonist",7.25
Cc1nc(CSc2nc(SCc3ccc(C(F)(F)F)cc3)nc(=O)[nH]2)cs1,TOP2A,"enzyme activity, inhibitor",64.7
O=C(Nc1ccc(-c2cccc3ncccc23)cc1)C1CCN(S(=O)(=O)c2ccccc2Cl)CC1,FAAH,"enzyme activity, inhibitor, fluorescence",0.0196
Cc1[nH]c2ccccc2c1SCCNC(=O)C1NCCC1C1CC1 (stereo not drawn),HTR2B,"calcium signal, antagonist",5.36
S=C(NN=Cc1ccc(N2CCCCC2)cc1)NC1CCCCC1,DHFR,"enzyme activity, inhibitor",41.2
O=C1CC(CCNCc2ccc(-c3cccc(Br)c3)o2)CN1 (stereo not drawn),HTR2B,"calcium signal, antagonist",8.62
COc1ccc(NC(=S)NN=Cc2ccc(N3CCCCC3)cc2)cc1,DHFR,"enzyme activity, inhibitor",44.6
O=C(C=Cc1ccc(O)c(O)c1)Oc1ccccc1,DHFR,"enzyme activity, inhibitor, absorbance",15.4
S=C(NN=Cc1ccc(N2CCCCC2)cc1)Nc1cccc(Cl)c1Cl,DHFR,"enzyme activity, inhibitor",47.3
NCC1Cc2cc(F)ccc2N(C(=O)Cc2cc(F)ccc2Br)C1 (stereo not drawn),HTR2C,"calcium signal, antagonist",43.4
O=C(Nc1ccc(-c2ccc3ccccc3n2)cc1)C1CCN(S(=O)(=O)c2ccccc2Cl)CC1,FAAH,"enzyme activity, inhibitor, fluorescence",0.0035
S=C(NN=Cc1ccc(N2CCCCC2)cc1)Nc1ccc(Br)cc1,DHFR,"enzyme activity, inhibitor",26.1
Cc1[nH]c2ccccc2c1C(=O)C(C)N1CCC(c2nccn2C)C1 (stereo not drawn),HTR2B,"calcium signal, antagonist",0.0369
S=C(NN=Cc1ccc(N2CCCCC2)cc1)Nc1cccc(Br)c1,DHFR,"enzyme activity, inhibitor",30.2
O=c1cc(-c2ccc(O)cc2)oc2c([C@@H]3OC[C@H](O)[C@H](O)[C@H]3O)c(O)c([C@@H]3O[C@H](CO)[C@@H](O)[C@H](O)[C@H]3O)c(O)c12,"Calcium/calmodulin-dependent protein kinase type II subunit alpha (CAMK2A, Homo sapiens, UniProt Q9UQM7)","enzyme activity, inhibitor",86.1
O=C(c1cc(C2CCNC2)[nH]n1)N1CCC(c2cccc(Cl)c2)C1 (stereo not drawn),HTR2C,"calcium signal, antagonist",8.5
Nc1ccccc1OC(=O)C=Cc1ccc(O)c(O)c1,DHFR,"enzyme activity, inhibitor, absorbance",16.9
Cc1cccc(C(CO)N2CCN(Cc3cc(O)ccc3Cl)CC2)c1 (stereo not drawn),HTR2B,"calcium signal, antagonist",0.691
CC(C)c1ccc(CSc2nc(SCc3ccc4sccc4c3)[nH]c(=O)n2)cc1,TOP2A,"enzyme activity, inhibitor",14.2
O=C(Nc1ccc(-c2ccc3ncccc3c2)cc1)C1CCN(S(=O)(=O)c2ccccc2Cl)CC1,FAAH,"enzyme activity, inhibitor, fluorescence",0.0508
O=C(C=Cc1ccc(O)c(O)c1)OCCc1ccccc1,DHFR,"enzyme activity, inhibitor, absorbance",11.5
Oc1cc(CN2CCN3CCCCC3C2)c2ccccc2c1 (stereo not drawn),HTR2B,"calcium signal, antagonist",0.586
S=C(NCCc1ccccc1)NN=Cc1ccc(N2CCCCC2)cc1,DHFR,"enzyme activity, inhibitor",22.9
Cc1nc(CSc2nc(SCc3cc(F)cc(C(F)(F)F)c3)nc(=O)[nH]2)cs1,TOP2A,"enzyme activity, inhibitor",55
S=C(NN=Cc1ccc(N2CCCCC2)cc1)Nc1ccc(Cl)cc1,DHFR,"enzyme activity, inhibitor",18.4
O=c1nc(SCc2cc(F)cc(C(F)(F)F)c2)nc(SCc2ccc3sccc3c2)[nH]1,TOP2A,"enzyme activity, inhibitor",13.3
O=C(C=Cc1ccc(O)c(O)c1)Oc1cccc2cccnc12,DHFR,"enzyme activity, inhibitor, absorbance",13
